pEC50: −log10 of the molar value.

Data set [1] can be described thus: In vitro anti-HIV activity was determined in peripheral blood mononuclear cells. The format is functional, Homo sapiens. Conditions: for pEC50: Homo sapiens.
Data set [2] can be described thus: (§1) Half life of the compound. The format is ADME.
Data set [3] can be described thus: in vivo. As to conditions: serum.
Data set [4] can be described thus: Relative brain exposure of the compound.
For data set [5] the following is noted: serum.
For data set [6], the species on record is Mus musculus. Description: In vitro degradation rate constant in Mouse serum. The format is ADME. The method, boiled down:
(§2)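 Prodrug added from DMSO standard to an initial 50 or 10 µg/mL in one of four media at 37 °C with shaking: fresh human serum, fresh mouse serum, mouse brain homogenate (1:1 g/mL in physiological phosphate buffer), or phosphate buffer pH 7.4. Sampled 0–10 h. Dihydropyridine, quaternary salt and parent drug were measured by ion-pair HPLC at 260 nm. k is the terminal-phase ln(concentration)–time regression slope, with the associated half-life.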

Data set [7] can be described thus: In vitro degradation rate constant in phosphate buffer at pH 7.4. The format is ADME. The method, boiled down: as §2
For data set [8], the species on record is Mus musculus. Briefly: In vitro degradation rate constant Mouse brain hom. The format is ADME. An outline of the steps:
as §2

Data set [9] in a line: Half life in phosphate buffer at pH 7.4. The format is ADME. The method, boiled down:
as §2

A short description of data set [10]: Half life in Human serum. The format is ADME, organism-based. An outline of the steps: as §2
Data set [11] is described as follows: Half life in Mouse brain hom. As to conditions: brain homogenate. The format is ADME, organism-based. The method, boiled down:
as §2

Data set [12] is described as follows: Half life in Mouse serum. The format is ADME, organism-based. An outline of the steps:
as §2

The next data set is filed under the species Homo sapiens. Description: In vitro degradation rate constant in Human serum. The format is ADME. The method, boiled down: as §2
Data set [13] is described as follows: as §1. The format is functional.
Data set [14] is described as follows: in vivo. As to conditions: brain.

The compound `[N-]=[N+]=N[C@H]1C[C@H](n2ccc(=O)[nH]c2=O)O[C@@H]1CO` (stereo in doubt; form 2) [NAVURIDINE] showed an AUC of 2090 ng·h/mL. Besides, in data set [1], the pEC50 was 6.70. In data set [2], this compound registered a T1/2 of 0.84 h. The compound further registered an AUC in the data set “in vivo [3]” of 25800 ng·h/mL.

As to `[N-]=[N+]=N[C@H]1C[C@H](n2ccc(=O)[nH]c2=O)O[C@@H]1CO` (stereo in doubt; form 1) [NAVURIDINE], the area under the curve (AUC) is 11430 ng·h/mL. This compound also returned a Rel brain exposure in data set [4] of 5.47. In data set [5], this compound returned an AUC of 25790 ng·h/mL. The compound further yielded a T1/2 in data set [2] of 4.34 h.

`Cc1cn([C@H]2C[C@H](N=[N+]=[N-])[C@@H](COC(=O)C3=CN(C)C=CC3)O2)c(=O)[nH]c1=O` had a pEC50 in [1] of 8.80. In addition, the Rate constant stood at 0.49 h⁻¹ in the data set listed under Mus musculus [6], 0.21 h⁻¹ in [7], 3.89 h⁻¹ in the data set listed under Mus musculus [8] and 0.09 h⁻¹ in the data set filed under Homo sapiens. For the same compound, the half-life in data set [9] is 3.23 h; in [10] it was 7.7 h; in data set [11] it was 0.18 h; in [12], 1.4 h. The compound also showed an AUC in the data set “in vivo [3]” of 1270 ng·h/mL.

`Cc1cn([C@H]2C[C@H](N=[N+]=[N-])[C@@H](CO)O2)c(=O)[nH]c1=O` [ZIDOVUDINE] had a pEC50 in data set [1] of 8.70. Moreover, the exposure (AUC) in data set [5] turned out to be 25380 ng·h/mL; in the data set “in vivo [3]”, 26600 ng·h/mL. For the same compound, the half-life in [2] is 0.54 h. In [13], this compound yielded a T1/2 of 15.8 h.

On to `Cc1cn([C@H]2C[C@H](N=[N+]=[N-])[C@@H](COC(=O)c3ccc[n+](C)c3)O2)c(=O)[nH]c1=O.[I-]`, for which the Rate constant was found to be 0.64 h⁻¹ in the data set filed under Mus musculus [6], 0.55 h⁻¹ in data set [7], 0.41 h⁻¹ in the data set listed under Mus musculus [8] and 0.02 h⁻¹ in the data set filed under Homo sapiens. Besides, the AUC in “in vivo [14]” came to 1290 ng·h/mL; in the data set “in vivo [3]” it was 600 ng·h/mL. The half-life is 1.25 h in data set [9], 34.6 h in data set [10], 1.69 h in [11] and 1.08 h in data set [12].

Consider `C[n+]1cccc(C(=O)OC[C@H]2O[C@@H](n3ccc(=O)[nH]c3=O)C[C@@H]2N=[N+]=[N-])c1.[I-]`, for which the Rate constant was 1.36 h⁻¹ in the data set listed under Mus musculus [6], 0.8 h⁻¹ in [7], 1.07 h⁻¹ in the data set listed under Mus musculus [8] and 0.14 h⁻¹ in the data set listed under Homo sapiens. Also, the results for the AUC in “in vivo [14]” and in “in vivo [3]” were 3910 ng·h/mL and 1210 ng·h/mL, respectively. The half-life in [9] was 0.87 h; in [10] it was 4.95 h; in data set [11], 0.65 h; in [12], 0.51 h.

`CN1C=CCC(C(=O)OC[C@H]2O[C@@H](n3ccc(=O)[nH]c3=O)C[C@@H]2N=[N+]=[N-])=C1`: the EC50 in [1] was 1000 nM. The Rate constant in the data set listed under Mus musculus [6] came to 1.24 h⁻¹; in data set [7], 0.33 h⁻¹; in the data set listed under Mus musculus [8], 4.15 h⁻¹; in the data set filed under Homo sapiens it was 0.16 h⁻¹. For the same compound, the half-life is 2.13 h in data set [9], 4.33 h in data set [10], 0.17 h in [11] and 0.56 h in data set [12]. For the same compound, in “in vivo [3]”, the exposure (AUC) is 4430 ng·h/mL.

Broadly, the pEC50 is the EC50 on a negative log10 scale, so that one unit is a factor of ten. The term AUC denotes the area under the concentration-time curve, a measure of exposure. The low end stands for less exposure, the high end for more exposure. Usually half-life stands for the time needed for the level to fall by half in the phase considered. The term EC50 denotes the concentration at which the effect is half-maximal. Read a high EC50 as a need for much substance.

The values are drawn from ChEMBL document CHEMBL1124875, “Brain targeting of anti-HIV nucleosides: synthesis and in vitro and in vivo studies of dihydropyridine derivatives of 3'-azido-2',3'-dideoxyuridine and 3'-azido-3'-deoxythymidine” (J Med Chem, 1990).
